Experimental findings from ChEMBL document CHEMBL3352044, “Synthesis and structure-activity relationship studies of N-benzyl-2-phenylpyrimidin-4-amine derivatives as potent USP1/UAF1 deubiquitinase inhibitors with anticancer activity against nonsmall cell lung cancer” (J Med Chem, 2014) are described below.

The pIC50 is the IC50 on a negative log10 scale, so that one unit is a factor of ten. A lower pIC50 goes with a high IC50. By logD is commonly meant the decadic logarithm of the distribution of all forms, ionised or not, between an organic phase and buffer at a given pH. In general, Papp refers to a coefficient for how fast a substance crosses the barrier. The low end stands for slow passage, the high end for fast passage.

The structures appear in SMILES notation. pIC50: −log10 of the molar value. In brackets after ≈: the same amount, converted by molar mass. Activity calls are given as the source filed them. The rule behind the calls is not given here. Where only a bound is given, the exact number is not on record here.

The nature of series [1]: Cytotoxicity against human H1299 cells assessed as reduction in colony formation at 5 uM after 7 days. The series is classed as functional. The following applies: NCI-H1299, 168 h, read-out: INH. In outline:
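H1299 cells seeded at 200 cells/well, attached overnight, then exposed to 5 μM compound or equal volume DMSO. After 7 days, fixed with 20% methanol and stained with 0.1% crystal violet; percent survival scored versus DMSO control.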

For series [2], the target named is Ubiquitin carboxyl-terminal hydrolase 1/WD repeat-containing protein 48 (Homo sapiens, UniProt O94782). Put plainly: Inhibition of human USP1/UAF1 using ubiquitin-rhodamine110 substrate by fluorescence assay.
Series [3] relates to Liver microsome. Put plainly: Half life in rat liver microsomes in presence of NADPH. The series is classed as ADME. The gist of the method: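 Rat liver microsomes with NADPH; half-life in minutes.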
In general terms: Liver microsomes are a subcellular fraction often used to study metabolism.

Series [4] addresses T1, Ubiquitin carboxyl-terminal hydrolase 1/WD repeat-containing protein 48 (Homo sapiens, UniProt O94782+Q8TAF3). Put plainly: Inhibition of human USP1/UAF1 using ubiquitin-rhodamine110 substrate by fluorescence assay.
Series [5] deals with T1, Ubiquitin carboxyl-terminal hydrolase 1/WD repeat-containing protein 48. Put plainly: Inhibition of human USP1/UAF1 in human H1299 cells assessed as reduction in colony formation up to 25 uM after 7 days. The format is cell-based.
The target is the same in series [6]. Put plainly: Inhibition of human USP1/UAF1 in human […] cells assessed as increase in Ub-PCNA measured after 4 hrs by Western blotting analysis. The format is cell-based. A general note: In western blotting, separated proteins are transferred to a membrane and probed.
For series [7] the target is unchanged. Put plainly: Inhibition of human USP1/UAF1 in human […] cells assessed as increase in Ub-PCNA measured at 1 uM after 4 hrs by Western blotting analysis. The format is cell-based.
The target of series [8] is 5-hydroxytryptamine receptor 2A (Homo sapiens) (UniProt P28223). Put plainly: Inhibition of 5-HT2A (unknown origin) at 10 uM. In outline:
(§1)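 Single concentration of 10 μM in an 80-target panel of GPCRs, ion channels and transporters; percent inhibition recorded.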

Series [9] deals with 5-hydroxytryptamine receptor 2B (Homo sapiens) (UniProt P41595). Put plainly: Inhibition of 5-HT2B (unknown origin) at 10 uM. In outline:
as §1

Series [10] addresses T2, 5-hydroxytryptamine receptor 2C (Homo sapiens) (UniProt P28335).
T2 sequence (whole entry): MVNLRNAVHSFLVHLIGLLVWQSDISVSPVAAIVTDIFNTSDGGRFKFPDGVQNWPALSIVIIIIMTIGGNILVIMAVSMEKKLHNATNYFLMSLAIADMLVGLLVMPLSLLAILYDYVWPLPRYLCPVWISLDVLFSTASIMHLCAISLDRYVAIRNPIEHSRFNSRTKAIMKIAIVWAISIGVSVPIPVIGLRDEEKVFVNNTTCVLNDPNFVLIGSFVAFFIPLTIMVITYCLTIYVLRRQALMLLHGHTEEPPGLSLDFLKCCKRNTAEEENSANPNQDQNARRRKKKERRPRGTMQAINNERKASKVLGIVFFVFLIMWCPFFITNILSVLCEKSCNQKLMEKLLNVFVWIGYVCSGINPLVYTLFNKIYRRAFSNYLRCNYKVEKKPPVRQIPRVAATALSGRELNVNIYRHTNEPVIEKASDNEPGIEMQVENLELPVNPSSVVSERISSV
Put plainly: Inhibition of 5-HT2C (unknown origin) at 10 uM. In outline:
as §1

In series [11] the target is T3, Adenosine receptor A3 (Homo sapiens) (UniProt P0DMS8).
T3 sequence (whole entry): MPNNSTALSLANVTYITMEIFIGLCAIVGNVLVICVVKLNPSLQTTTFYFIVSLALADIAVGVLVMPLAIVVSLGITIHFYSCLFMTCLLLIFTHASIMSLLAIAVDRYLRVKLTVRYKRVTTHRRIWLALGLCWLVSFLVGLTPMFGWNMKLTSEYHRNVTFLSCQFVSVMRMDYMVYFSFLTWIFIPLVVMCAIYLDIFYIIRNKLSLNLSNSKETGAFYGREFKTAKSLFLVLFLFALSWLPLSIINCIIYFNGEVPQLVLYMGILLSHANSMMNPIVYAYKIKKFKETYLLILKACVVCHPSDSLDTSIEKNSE
Put plainly: Inhibition of adenosine A3 receptor (unknown origin) at 10 uM. The gist of the method: as §1

The next series is filed under the species Homo sapiens. Kind of series: Inhibition of Calcium channel (unknown origin) at 10 uM. The gist of the method:
as §1

The target of series [12] is Melatonin receptor type 1A (Homo sapiens) (UniProt P48039). Put plainly: Inhibition of MT1 (unknown origin) at 10 uM. The gist of the method:
as §1

The target of series [13] is T4, Peroxisome proliferator-activated receptor gamma (Homo sapiens) (UniProt P37231).
T4 sequence (whole entry): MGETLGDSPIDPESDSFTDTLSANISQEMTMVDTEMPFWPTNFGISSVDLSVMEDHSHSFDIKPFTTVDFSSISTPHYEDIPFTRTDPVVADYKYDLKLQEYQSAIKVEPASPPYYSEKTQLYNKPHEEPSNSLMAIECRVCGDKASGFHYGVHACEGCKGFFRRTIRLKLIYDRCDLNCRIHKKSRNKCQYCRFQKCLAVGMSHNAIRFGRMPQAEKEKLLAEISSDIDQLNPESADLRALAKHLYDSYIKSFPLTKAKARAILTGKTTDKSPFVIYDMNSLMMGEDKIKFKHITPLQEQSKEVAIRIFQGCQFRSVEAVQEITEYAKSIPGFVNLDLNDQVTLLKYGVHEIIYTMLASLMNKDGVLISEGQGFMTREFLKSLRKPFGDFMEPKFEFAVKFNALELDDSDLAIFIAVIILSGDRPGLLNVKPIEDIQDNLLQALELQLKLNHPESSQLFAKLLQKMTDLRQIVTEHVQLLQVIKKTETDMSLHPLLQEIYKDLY
Put plainly: Inhibition of PPARgamma (unknown origin) at 10 uM. The gist of the method:
as §1

Series [14] can be described thus: Kinetic aqueous solubility of the compound in PBS at pH 7.4. The series is classed as physicochemical. Particulars: read-out: Kinetic_solubility.
Series [15] can be described thus: Lipophilicity, log D of the compound at pH 7.4 by shake-flask method. The format is physicochemical. Particulars: buffer. The gist of the method:
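Log D at pH 7.4 by miniaturized (scaled-down) shake-flask method.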

Series [16] has as its system Liver microsome. Kind of series: Half life in human liver microsomes. The series is classed as ADME. In outline: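 Human liver microsomes in the presence of NADPH; half-life (min).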
The next series relates to Liver. Kind of series: Half life in mouse liver microsomes. The series is classed as ADME. The gist of the method: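 Incubated with mouse liver microsomes in the presence of NADPH, run by a contract lab; read-out is the half-life (T1/2) in minutes.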
Series [17] is described as follows: Permeability of the compound from apical to basolateral direction in human Caco2 cells. The series is classed as ADME, cell-based. The following applies: caco-2. Background: Passage across Caco-2 layers is used to estimate intestinal permeability.
Series [18] is described as follows: Chemical stability of the compound in PBS buffer at pH 7.4 after 48 hrs. The format is physicochemical. The following applies: read-out: Stability. The gist of the method:
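PBS buffer pH 7.4 for 48 h; percent compound remaining.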

A short description of series [19]: Stability of the compound in mouse plasma after 2 hrs. The series is classed as ADME, cell-free. The following applies: read-out: Stability. The gist of the method: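 Mouse plasma incubation for 2 h; percent compound remaining.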

Chain of Ubiquitin carboxyl-terminal hydrolase 1/WD repeat-containing protein 48 (Homo sapiens, UniProt O94782) (O94782 whole entry): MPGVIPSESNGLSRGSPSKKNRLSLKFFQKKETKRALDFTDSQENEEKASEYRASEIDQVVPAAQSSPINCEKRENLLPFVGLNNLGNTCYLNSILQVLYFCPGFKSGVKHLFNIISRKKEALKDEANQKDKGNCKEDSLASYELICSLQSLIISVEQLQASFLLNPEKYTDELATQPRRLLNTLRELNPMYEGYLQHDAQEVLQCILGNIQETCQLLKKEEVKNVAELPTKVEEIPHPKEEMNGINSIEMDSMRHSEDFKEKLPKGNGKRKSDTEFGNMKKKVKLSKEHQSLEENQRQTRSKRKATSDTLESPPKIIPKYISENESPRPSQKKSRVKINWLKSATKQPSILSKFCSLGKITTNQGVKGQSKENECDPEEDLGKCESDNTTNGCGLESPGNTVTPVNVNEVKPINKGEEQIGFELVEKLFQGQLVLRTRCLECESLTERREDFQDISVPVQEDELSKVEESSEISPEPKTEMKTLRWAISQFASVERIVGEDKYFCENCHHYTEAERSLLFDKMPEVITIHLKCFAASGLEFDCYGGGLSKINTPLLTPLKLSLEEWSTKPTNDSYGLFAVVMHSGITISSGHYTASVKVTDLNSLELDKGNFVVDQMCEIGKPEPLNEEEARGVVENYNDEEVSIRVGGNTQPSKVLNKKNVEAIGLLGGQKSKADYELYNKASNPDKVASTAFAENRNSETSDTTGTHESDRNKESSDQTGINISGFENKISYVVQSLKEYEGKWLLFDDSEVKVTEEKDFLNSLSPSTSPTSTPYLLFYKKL
Chain of Ubiquitin carboxyl-terminal hydrolase 1/WD repeat-containing protein 48 (Homo sapiens, UniProt O94782) (Q8TAF3 whole entry, further chain): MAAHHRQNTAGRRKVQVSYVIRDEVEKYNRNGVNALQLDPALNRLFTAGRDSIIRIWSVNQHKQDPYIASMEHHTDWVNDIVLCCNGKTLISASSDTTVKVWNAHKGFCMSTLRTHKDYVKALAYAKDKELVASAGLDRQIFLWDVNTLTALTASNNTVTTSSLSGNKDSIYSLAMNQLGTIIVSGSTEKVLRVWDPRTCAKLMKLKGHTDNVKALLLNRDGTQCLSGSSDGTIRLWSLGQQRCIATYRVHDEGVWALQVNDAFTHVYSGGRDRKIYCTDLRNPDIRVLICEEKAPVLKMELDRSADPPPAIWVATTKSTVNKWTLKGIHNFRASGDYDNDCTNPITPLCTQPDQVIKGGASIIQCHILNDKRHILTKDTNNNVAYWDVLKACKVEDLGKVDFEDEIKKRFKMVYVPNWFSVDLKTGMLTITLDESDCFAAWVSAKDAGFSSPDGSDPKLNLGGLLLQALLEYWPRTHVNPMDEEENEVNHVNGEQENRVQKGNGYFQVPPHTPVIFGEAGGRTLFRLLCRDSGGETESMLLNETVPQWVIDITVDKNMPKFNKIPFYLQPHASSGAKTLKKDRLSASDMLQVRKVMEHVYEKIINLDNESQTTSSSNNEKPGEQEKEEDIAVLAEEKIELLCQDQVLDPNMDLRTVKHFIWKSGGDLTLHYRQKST
T1 sequence (O94782 whole entry): as the sequence (O94782 whole entry) above
T1 sequence (Q8TAF3 whole entry): as the sequence (Q8TAF3 whole entry, further chain) above
Chain of Melatonin receptor type 1A (Homo sapiens) (P48039 whole entry): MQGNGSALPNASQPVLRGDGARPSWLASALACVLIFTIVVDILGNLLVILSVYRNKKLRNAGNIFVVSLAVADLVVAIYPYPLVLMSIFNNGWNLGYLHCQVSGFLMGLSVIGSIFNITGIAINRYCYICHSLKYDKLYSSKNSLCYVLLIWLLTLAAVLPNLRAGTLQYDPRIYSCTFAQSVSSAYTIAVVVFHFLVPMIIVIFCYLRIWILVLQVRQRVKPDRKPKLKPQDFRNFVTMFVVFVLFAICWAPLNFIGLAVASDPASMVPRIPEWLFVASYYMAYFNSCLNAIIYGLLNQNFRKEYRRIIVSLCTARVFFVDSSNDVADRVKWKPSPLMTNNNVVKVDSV
Chain of 5-hydroxytryptamine receptor 2B (Homo sapiens) (P41595 whole entry): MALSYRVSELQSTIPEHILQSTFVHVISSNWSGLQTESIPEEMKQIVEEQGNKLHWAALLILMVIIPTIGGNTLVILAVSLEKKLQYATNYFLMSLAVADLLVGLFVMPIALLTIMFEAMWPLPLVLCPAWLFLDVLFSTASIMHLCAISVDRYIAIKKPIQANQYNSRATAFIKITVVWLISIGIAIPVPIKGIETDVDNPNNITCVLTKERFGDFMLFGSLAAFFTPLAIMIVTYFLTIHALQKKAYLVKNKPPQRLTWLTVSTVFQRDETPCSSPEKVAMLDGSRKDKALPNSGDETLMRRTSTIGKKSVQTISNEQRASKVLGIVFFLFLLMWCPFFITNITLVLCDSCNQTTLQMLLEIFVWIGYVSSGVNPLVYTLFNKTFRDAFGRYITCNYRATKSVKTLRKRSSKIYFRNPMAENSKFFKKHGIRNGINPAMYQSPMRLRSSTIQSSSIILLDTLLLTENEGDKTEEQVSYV
Chain of 5-hydroxytryptamine receptor 2A (Homo sapiens) (P28223 whole entry): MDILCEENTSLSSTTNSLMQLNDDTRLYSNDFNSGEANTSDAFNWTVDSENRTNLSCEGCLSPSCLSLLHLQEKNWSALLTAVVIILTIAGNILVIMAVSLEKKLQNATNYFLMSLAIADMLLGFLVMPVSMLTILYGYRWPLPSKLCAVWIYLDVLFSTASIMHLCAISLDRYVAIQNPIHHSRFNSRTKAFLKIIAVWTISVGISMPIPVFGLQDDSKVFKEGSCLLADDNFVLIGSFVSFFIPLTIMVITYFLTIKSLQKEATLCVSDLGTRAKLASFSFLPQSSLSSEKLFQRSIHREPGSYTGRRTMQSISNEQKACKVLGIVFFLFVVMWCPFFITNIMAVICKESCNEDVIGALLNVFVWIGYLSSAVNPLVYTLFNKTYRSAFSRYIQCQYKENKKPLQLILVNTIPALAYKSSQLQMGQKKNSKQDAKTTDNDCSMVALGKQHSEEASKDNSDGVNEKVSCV

For the compound `Cc1cnc(-c2ccccc2C(C)C)nc1NCc1ccc(-n2ccnc2)cc1`, in [1], the inhibition at 5 µM is above 70%. The same compound gave a pIC50 in [2] of 6.52.
As to `Cc1cnc(-c2ccccc2C2COC2)nc1NCc1ccc(-c2cccnc2)cc1`, the t1/2 with Liver microsome [3] is recorded as above 30 min. Also, the IC50 result in series [4] is “Not Active”.
`Cc1cnc(-c2ccccc2C2CC2)nc1NCc1ccc(-c2cccnc2)cc1`: in the series on Liver microsome [3], the t1/2 is recorded as 6.2 min. In [2], this compound had a pIC50 of 6.74.
Take `c1cncc(-c2ccc(CNc3nc(N4CCOCC4)nc4ccccc34)cc2)c1`: in series [4], the IC50 result is “Not Active”.
On the same count and under the same terms, then `FC(F)(F)c1ccc(-c2nc(NCc3ccc(-c4cccnc4)cc3)c3ccccc3n2)cc1`, with “Not Active”.
Take `Cc1cnc(-c2ccccc2C2COC2)nc1NCc1ccc(-n2ccnn2)cc1`: in the series with Liver microsome [3], the t1/2 is reported as above 30 min. Moreover, in series [5], the inhibition entry is “inactive”. Moreover, the IC50 result in series [4] was “Not Active”.
As for `c1cncc(-c2ccc(CNc3nc(C4CCCC4)nc4ccccc34)cc2)c1`, the IC50 entry in series [4] is on record as “Not Active”.
In the case of `Cc1cnc(-c2ccccc2C(C)C)nc1NC(C)(C)c1ccc(-n2ccnn2)cc1`, in the series with Liver microsome [3], the t1/2 turned out to be 22 min. The pIC50 in series [2] was 6.23.
`FC(F)(F)c1cccc(-c2nc(NCc3ccc(-c4cccnc4)cc3)c3ccccc3n2)c1`: the IC50 result in [4] is recorded as “Not Active”.
Take `[2H]C([2H])([2H])C([2H])(c1ccccc1-c1ncc(C)c(NC(C)(C)c2ccc(-n3ccnn3)cc2)n1)C([2H])([2H])[2H]`: the t1/2 in the series on Liver microsome [3] is given as 10 min. Also, in [2], the pIC50 is 6.12.
With `c1cncc(-c2ccc(CNc3nc(N4CCCC4)nc4ccccc34)cc2)c1`, in series [4], the IC50 entry was “Not Active”.
For the compound `CC(C)c1ccccc1-c1nc(NCc2ccc(-c3cccnc3)cc2)c2occc2n1`, the inhibition at 5 µM in series [1] was above 70%. Also, in series [2], the negative-log IC50 (pIC50) is 7.10.
As to `Cc1cnc(-c2ccccc2C(C)C)nc1NCC1CCN(C)CC1`, the IC50 result in series [4] was “Not Active”.
For `c1cncc(-c2ccc(CNc3nc(-n4ccnc4)nc4ccccc34)cc2)c1`, the IC50 result in [4] is recorded as “Not Active”.
For `FC(F)(F)c1ccccc1-c1nc(NCc2cccs2)c2ccccc2n1`, the inhibition result in [6] is “Dose-dependent effect”. Moreover, the pIC50 in [2] is 5.10.
`Cc1cnc(-c2ccccc2C(F)F)nc1NCc1ccc(-n2ccnn2)cc1`: the t1/2 in the series on Liver microsome [3] amounted to 21 min. Also, the pIC50 in [2] was 6.09.
On the same counts, the results for `Cc1cnc(-c2ccccc2C2CCC2)nc1NCc1ccc(-n2ccnn2)cc1` are 5.1 min and 6.74.
Regarding `COc1cnc(-c2ccccc2C(C)C)nc1NCc1ccc(-c2cccnc2)cc1`, in series [1], the inhibition at 5 µM is above 70%. In [2], the negative logarithm of the IC50 (pIC50) was 7.15.
With `Cc1cnc(-c2ccccc2C(C)C)nc1NCC1CCN(c2cccnc2)CC1`, in series [6], the inhibition entry was “Dose-dependent effect”. Moreover, the result in series [7] was Active. Moreover, in [1], the inhibition at 5 µM is above 70%. For the same compound, the pIC50 in series [2] was 7.10.
With `Cc1cnc(-c2ccccc2C(C)C)nc1NCc1ccc(-n2ccnn2)cc1`, the t1/2 is listed as 15 min in the series with Liver microsome [3], 26 min in the series on Liver microsome [16] and 15 min in the series on Liver. The inhibition at 5 µM in series [1] was above 70%. For the same compound, the inhibition (in [8]; in series [9]; in series [10]; in series [11]; in the series listed under Homo sapiens; in [12]) was above 50% throughout. This compound yielded an inhibition in [13] above 50%. Also, the solubility kinetic in series [14] was determined as 86 µM (≈ 33.1 µg/mL). Further, in [15], the logD amounted to 1.97. Besides, the Papp in series [17] was 22.98 ×10⁻⁶ cm/s. In [18], the remaining at 48 h turned out to be 99%. In addition, the remaining at 2 h in [19] amounted to 99%.
